# Assay results: PMC11904481 (ESMO Open, 2025)
# Like-named read-outs stand apart in the source and are kept apart here.
# Columns and labels:
# [1] = biological target: ERK1/2 kinase; details: read-out: enzymatic IC50; cited from earlier work
# [2] = system: patient-derived xenograft (PDX) models of esophageal squamous cell carcinoma; details: cited from earlier work
# [3] = system: patients with locally advanced unresectable or metastatic, relapsed and/or refractory nonhematological malignancies; assay: Phase I dose escalation: MTD / DLT determination; type: in vivo, human
# Summary of the method: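 I.v. test compound started at 0.45 mg/kg weekly in 28-day cycles (1 h infusion). Accelerated titration used single-patient cohorts with 100% increments up to 3.6 mg/kg, then 3 + 3 cohorts above 3.6 mg/kg. Schedule 2: weekly, 4 h infusion (minimum 2 h). Schedule 3: days 1, 4, 8 (later also 11, 15) of 21-day cycles, ≥4 h infusion, ≥6 h for doses >9.6 mg/kg. MTD/RP2D derived from DLTs.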
# [4] = Phase I plasma pharmacokinetics; type: in vivo, human
# [5] = biological target: human ether-a-go-go-related gene (hERG) potassium channel (Homo sapiens, UniProt Q12809); assay: hERG potassium channel inhibition; type: biochemical
# Chain of human ether-a-go-go-related gene (hERG) potassium channel (Q12809 whole entry): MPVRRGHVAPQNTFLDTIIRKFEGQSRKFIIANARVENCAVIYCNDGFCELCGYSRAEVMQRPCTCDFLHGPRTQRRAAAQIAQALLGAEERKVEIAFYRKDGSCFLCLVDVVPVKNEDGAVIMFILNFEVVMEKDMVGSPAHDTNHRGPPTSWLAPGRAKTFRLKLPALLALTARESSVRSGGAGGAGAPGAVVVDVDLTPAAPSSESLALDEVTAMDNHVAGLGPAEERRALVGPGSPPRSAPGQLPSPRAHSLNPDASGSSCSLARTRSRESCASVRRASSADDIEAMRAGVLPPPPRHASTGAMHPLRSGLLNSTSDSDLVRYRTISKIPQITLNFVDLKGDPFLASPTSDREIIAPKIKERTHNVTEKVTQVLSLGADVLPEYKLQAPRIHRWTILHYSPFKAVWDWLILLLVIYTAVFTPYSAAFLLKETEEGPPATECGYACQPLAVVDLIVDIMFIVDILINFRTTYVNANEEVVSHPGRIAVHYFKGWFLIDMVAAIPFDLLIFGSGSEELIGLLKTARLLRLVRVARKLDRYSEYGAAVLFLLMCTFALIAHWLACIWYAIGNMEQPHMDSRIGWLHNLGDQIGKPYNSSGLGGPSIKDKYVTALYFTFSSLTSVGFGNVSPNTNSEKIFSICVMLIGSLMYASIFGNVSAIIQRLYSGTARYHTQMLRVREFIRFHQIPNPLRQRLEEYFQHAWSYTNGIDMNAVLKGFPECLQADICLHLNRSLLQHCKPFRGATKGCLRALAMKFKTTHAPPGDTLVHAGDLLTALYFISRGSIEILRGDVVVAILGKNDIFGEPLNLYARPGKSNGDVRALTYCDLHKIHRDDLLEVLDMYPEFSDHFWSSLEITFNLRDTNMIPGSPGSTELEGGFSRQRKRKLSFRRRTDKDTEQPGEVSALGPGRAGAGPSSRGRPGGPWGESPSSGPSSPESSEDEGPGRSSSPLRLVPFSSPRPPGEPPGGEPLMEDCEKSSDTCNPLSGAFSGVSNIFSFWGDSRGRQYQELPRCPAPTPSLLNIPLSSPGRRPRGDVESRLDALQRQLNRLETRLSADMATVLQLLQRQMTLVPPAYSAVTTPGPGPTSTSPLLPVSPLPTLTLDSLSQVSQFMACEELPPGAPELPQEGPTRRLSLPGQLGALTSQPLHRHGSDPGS
# [6] = system: models of head and neck SCC; details: cited from earlier work
# [7] = 11q13-amplified (11q-AMP) PDX models of esophageal SCC
# [8] = 11q13WT PDX models of esophageal SCC
structure (smiles),measurement,setting,value
O=C1Nc2cc3[nH]nc(-c4ccncc4)c3cc2CN1Cc1ccccc1 [KO-947],IC50,[1],0.01 µM
same,disease control rate,[2]; [7],77%
same,overall response rate,[2]; [7],51%
same,disease control rate,[2]; [8],21%
same,overall response rate,[2]; [8],3%
same,recommended dose (RP2D),"[3]; i.v. days 1, 4, 8, 11, and 15 every 21 days, ≥4-hour infusion",8.5 mg/kg
same,patients who experienced DLTs,"[3]; schedule 1 cohort 5, 5.4 mg/kg, grade 3 QTc prolongation and grade 3 retinopathy",2/6
same,DLTs,"[3]; schedule 1 cohorts 1-4 (0.45-3.6 mg/kg), six patients",no DLTs
same,maximum administered dose,"[3]; schedule 2, once weekly, 28-day cycle, 4-hour infusion",9.6 mg/kg
same,DLTs,"[3]; schedule 2 cohort 9 (9.6 mg/kg), two patients of six",DLT of QTc prolongation
same,DLTs,[3]; schedule 2 cohorts 5-8 (4.8-7.2 mg/kg),no DLTs
same,maximum administered dose,"[3]; schedule 3, 21-day cycle",11.3 mg/kg
same,DLTs,"[3]; schedule 3 cohort 3, 6.4 mg/kg",One DLT of hypotension
same,DLTs,"[3]; schedule 3 cohort 4 (8.5 mg/kg, n = 3)",No DLTs
same,DLTs,"[3]; schedule 3 cohort 5 (11.3 mg/kg), one patient of six",DLT of an infusion-related reaction
same,DLTs,"[3]; schedule 3 cohorts 1 or 2 (3.6-4.8 mg/kg), six patients",no DLTs
same,plasma concentration,"[4]; 11.3 mg/kg, cohort 5 of schedule 3, 6-hour infusion, held for ∼4 hours",~3600 ng/mL
same,"dose proportionality of exposure, slope","[4]; after a single dose, noncompartmental analysis",1.2
same,accumulation,[4]; all dosing schedules,None to minimal accumulation
same,half-life,"[4]; human, plasma, intravenous",6.5 to 24 h
same,half-life,"[4]; human, plasma, intravenous, 3.6 mg/kg",~6.65 h
same,Cmax,"[4]; human, plasma, intravenous, 3.6 mg/kg, highest Cmax, 1-hour infusion",3630 ng/mL
same,Vd,[4]; in vivo,moderate
same,plasma CL,[4]; in vivo,moderate
same,time at which Cmax was achieved (near the end of the infusion),[4]; schedules 2 and 3,~4 h
same,IC50,[5],4.4 µM
same,mean free Cmax relative to hERG IC50,[5]; overall study,about one-tenth
same,antitumor response,[6]; 11q-AMP models of head and neck cancer,Complete responses and tumor regression
same,overall response rate,[6]; mouse models of head and neck SCC with 11q-AMP,56%
same,overall response rate,"[6]; mouse models of head and neck SCC, 11q13WT",9%
